Screens: PubChem, several laboratories
In the library only some 6.7% were active in any assay of this set; here they are far more common.
CSC inhib: cancer stem cell viability inhibitors, primary screen, luminescence; cancer stem cell-like cells viability; inhibition, % at 7.5 µM; 300,000 compounds, 1.1% hits; AID 2717, 2010; in the data active means inhibition above about 75%; tested in HMLE shEcad cells
Beta cell apopt: inhibitors of cytokine-induced beta cell apoptosis, primary screen, luminescence. INS-1E cytokine-induced death, ATP luminescence, 48 h; percent of positive-control rescue, neutral wells zero. protection from apoptosis, % (no concentration beside the values). 300,000 compounds, 0.8% hits. AID 435005, 2010;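 active means Every replicate reaches about 75%, or at least half do and their mean reaches it too, limit read from the data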;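 further: 0% = cytokine-treated negative control wells and 100% = positive control rescue; higher means more ATP so stronger rescue from cytokine killing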
NR3A LBD binder: binders of NR3A ligand-binding domain, primary screen, biophysical, differential scanning fluorimetry, uHTS. Glutamate receptor ionotropic, NMDA 3A (GRIN3A) ligand-binding domain. NR3A LBD differential scanning fluorimetry, Tm shift; 0% = protein alone, 100% = glycine-bound protein. Tm shift relative to glycine control, % at 25 µM. 340,000 compounds, 2.5% hits. AID 1259313, 2017;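 active means melting temperature shift of at least 10% of the positive control shift, at one fixed dose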
PREPL inhibitor: PREPL enzyme inhibitors, primary screen, biochemical, fluorescence polarization. inhibition, % at 5.96 µM. 320,000 compounds, 0.68% hits. recombinant PREPL, fluorescence polarization activity-based probe. AID 2751, 2010. Prolyl endopeptidase-like (Homo sapiens), Q4J6C6; in the data active means inhibition above about 43%;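 further: 0% = enzyme with DMSO and 100% = wells lacking enzyme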
CHOP inh: inhibitors of CHOP promoter induction, primary screen, cell-based, unfolded protein response, luciferase reporter; 220,000 compounds, 3.8% hits; inhibition, % at 10 µM; CHO-K1 CHOP-promoter luciferase, tunicamycin-induced, 15-18 h;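 active means compounds that reduced the stress-induced luciferase reporter signal by more than about 70% of percent inhibition, limit read from the data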;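 further: 0% = tunicamycin plus vehicle and 100% = wells without tunicamycin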
T cruzi inh: inhibitors of intracellular T. cruzi growth, primary screen, luminescence, NIH3T3 host cells | T. cruzi beta-gal in NIH3T3, 90 h | inhibition, % (test concentration not listed) | 300,000 compounds, 1.4% hits;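 active means mean inhibition across valid replicates above about 55%, limit read from the data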;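 further: signal also drops with host cell toxicity which is not excluded here; 0% = plate median of DMSO wells and 100% = zero luminescence signal; higher percent means less beta-gal luminescence so fewer parasites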
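System: NIH/3T3 fibroblasts plus reporter T. cruzi. Medium: DMEM plus 2% FBS. Probe or stimulus: 5000 reporter trypomastigotes per well. Compound: single 50 nL compound addition per well in DMSO. Incubation: co-culture of at least 90 h after 3 h attachment. Detection: GalScreen β-gal luminescence, detergent lysis, 60 min. Evaluation: parasite load inhibition, %.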
The depositor's hits bear a star; · = no result given.

SMILES	CSC inhib	Beta cell apopt	NR3A LBD binder	PREPL inhibitor	CHOP inh	T cruzi inh
CC(=O)N(CCCN(C)C)CCC(C)CCC=C(C)C (configuration not stated)	63	2	-1	10	-17	65*
O=C(CC1SC(=Nc2ccccc2)N(CCc2ccccn2)C1=O)Nc1ccc(F)cc1 (configuration not stated)	0	-9	-15	14	38	-1
O=[N+]([O-])c1cc(Oc2cccnc2)cc([N+](=O)[O-])c1	·	24	-2	-2	-39	61*
NC(=O)c1cccc(-c2cc(Nc3ccc(OC(F)(F)F)cc3)ncn2)c1	53	7	25*	-9	11	3
CN(C)C1(CNC(=O)C2CCN(S(=O)(=O)c3cccc(C(F)(F)F)c3)CC2)CCCCC1	10	·	2	9	·	26
FC(F)(F)c1nc2ccccc2n2c(-c3ccc(Cl)cc3)nnc12	·	101*	1	-1	29	0
COC(=O)c1cc(C(=O)Nc2ccc(S(N)(=O)=O)cc2)cc([N+](=O)[O-])c1	-15	-3	-3	5	-9	11
CC(C)=CCC/C(C)=C/CNC(=O)C[C@H]1C[C@H](C(=O)N2CCCCC2)[C@@]2(C)c3[nH]c4cc(CCC(=O)N(C)C)ccc4c3CCN2C1=O	·	·	2	·	·	·
O=C(NCc1ccc2c(c1)OCO2)c1cc(COc2c(F)cccc2F)on1	14	1	4	6	·	-9
CC(C)c1ccccc1OCC(O)CN1CCN(S(=O)(=O)c2ccc([N+](=O)[O-])cc2)CC1 (configuration not stated)	11	1	-5	8	·	55*
NNc1nc2ccc(F)cc2s1	11	-5	1	20	6	3
COC(=O)c1ccc(C(=O)Nc2nc3cc(N)c(C)cc3s2)cc1	-4	-3	36*	16	·	17
O=C1C=C(c2ccc(OC(F)(F)F)cc2)C[C@@H](c2ccc(Cl)cc2)C1	58	3	1	-6	·	·
CCOc1ccc(S(=O)(=O)N2CCN(Cc3ccc4c(c3)OCO4)CC2)cc1OCC	11	-5	-2	1	·	-2
O=C(c1cccc(S(=O)(=O)NCc2ccccc2)c1)N1CCN(Cc2ccccc2)CC1	2	10	15*	12	25	27
O=C(Nc1nc(-c2cc3ccccc3oc2=O)cs1)c1ccc(Br)o1	15	·	29*	17	46	8
N=C1/C(=C\c2ccc(OC(=O)c3ccco3)cc2)C(=O)N=C2SC(N3CCCCC3)=NN12	2	-1	-1	39	·	0
C[C@H](CO)N1C[C@H](C)[C@@H](CN(C)S(C)(=O)=O)Oc2ccc(NC(=O)c3ccncc3)cc2C1=O	·	-12	-3	7	·	·
Cc1nc(N2CCCC2)c2nnn(Cc3ccccc3Cl)c2n1	·	-6	-4	1	73*	·
O=S(=O)(Nc1ccc(-c2nc3ccccc3o2)cc1)c1ccccc1	12	2	2	-30	68	4
O=[N+]([O-])c1ccc(/C=N/Nc2nc(N3CCCCC3)nc(N3CCCCC3)n2)cc1	-3	4	3	17	62	9
C=C1C(=O)C23CCC4C(C)(C(=O)OC)CCCC4(C)C2CCC1(O)C3 (configuration not stated)	·	·	0	·	·	·
CN1C(=O)c2ccc(NC(=O)c3cccc4ccccc34)cc2C1=O	-3	1	18*	-2	·	1
CC(=O)c1sc(N/N=C\c2ccc(N(C)C)cc2)nc1C	0	8	-15	9	·	18
CSc1nc(N)nc2c1ncn2CC(=O)N[C@H](C)c1cccc2ccccc12	·	-3	0	-18	·	·
O=c1[nH]c2ccccc2n1CCCSc1cnc2ccccc2n1	16	-3	0	-61	78*	18
O=[N+]([O-])c1nn(-c2ccccc2)n(O)c1=NCc1ccc2c(c1)OCO2	·	·	-1	6	6	42
Cc1csc(NC(=O)Cc2c(F)cccc2Cl)n1	7	5	-1	6	·	4
